Experimental findings from ChEMBL document CHEMBL1148356, “Synthesis and biological evaluation of 3-heterocyclyl-7,8,9,10-tetrahydro-(7,10-ethano)-1,2,4-triazolo[3,4-a]phthalazines and analogues as subtype-selective inverse agonists for the GABA(A)alpha5 benzodiazepine binding site” (J Med Chem, 2004) are described below.

In assay [1] the target is GABA-A receptor; alpha-6/beta-3/gamma-2 (Homo sapiens, UniProt P18507+P28472+Q16445). Description: Inhibition of [3H]Ro-151788 binding to human alpha-6-beta-3-gamma-2 GABA-A receptor expressed in L(tk-) cells. It is filed as cell-based.
GABA-A receptor; alpha-6/beta-3/gamma-2, sequence (Q16445 whole entry, one chain of several): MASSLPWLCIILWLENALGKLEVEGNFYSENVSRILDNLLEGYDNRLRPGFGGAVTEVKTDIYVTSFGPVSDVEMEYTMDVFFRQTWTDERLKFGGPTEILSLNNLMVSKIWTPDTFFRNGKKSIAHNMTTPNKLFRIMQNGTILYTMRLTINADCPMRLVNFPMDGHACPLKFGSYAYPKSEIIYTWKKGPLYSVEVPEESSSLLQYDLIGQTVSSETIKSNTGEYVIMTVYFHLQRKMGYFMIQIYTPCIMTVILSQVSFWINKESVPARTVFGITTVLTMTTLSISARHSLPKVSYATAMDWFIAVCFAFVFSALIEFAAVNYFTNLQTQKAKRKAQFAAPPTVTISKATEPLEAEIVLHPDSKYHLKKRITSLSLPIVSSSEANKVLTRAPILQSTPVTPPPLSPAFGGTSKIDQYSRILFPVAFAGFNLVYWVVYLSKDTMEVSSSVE
The test system of another assay is Rattus norvegicus. Description: Tested for cognitive performance in rats in delayed matching-to-place version of water maze test at 1 mg/kg p.o.; Significant enhancement in performance. More on the design: dose 1 mg/kg. It is filed as functional, organism-based.
Assay [2] concerns the target T1, GABA-A receptor; alpha-3/beta-3/gamma-2 (Homo sapiens, UniProt P18507+P28472+P34903).
T1 sequence (P18507 whole entry): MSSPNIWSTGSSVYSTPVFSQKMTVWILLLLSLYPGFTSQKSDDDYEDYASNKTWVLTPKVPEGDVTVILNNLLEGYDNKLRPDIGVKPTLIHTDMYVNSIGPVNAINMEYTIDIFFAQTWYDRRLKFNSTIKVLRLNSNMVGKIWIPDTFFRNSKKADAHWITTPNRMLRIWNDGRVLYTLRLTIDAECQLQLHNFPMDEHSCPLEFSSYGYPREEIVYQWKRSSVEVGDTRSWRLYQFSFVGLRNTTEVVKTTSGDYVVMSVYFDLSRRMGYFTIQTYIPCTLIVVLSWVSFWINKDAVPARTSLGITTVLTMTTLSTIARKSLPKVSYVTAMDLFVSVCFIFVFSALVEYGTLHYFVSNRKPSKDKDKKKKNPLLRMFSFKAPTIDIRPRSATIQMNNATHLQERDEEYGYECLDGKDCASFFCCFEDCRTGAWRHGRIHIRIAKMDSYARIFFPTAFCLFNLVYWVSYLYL
T1 sequence (P28472 whole entry): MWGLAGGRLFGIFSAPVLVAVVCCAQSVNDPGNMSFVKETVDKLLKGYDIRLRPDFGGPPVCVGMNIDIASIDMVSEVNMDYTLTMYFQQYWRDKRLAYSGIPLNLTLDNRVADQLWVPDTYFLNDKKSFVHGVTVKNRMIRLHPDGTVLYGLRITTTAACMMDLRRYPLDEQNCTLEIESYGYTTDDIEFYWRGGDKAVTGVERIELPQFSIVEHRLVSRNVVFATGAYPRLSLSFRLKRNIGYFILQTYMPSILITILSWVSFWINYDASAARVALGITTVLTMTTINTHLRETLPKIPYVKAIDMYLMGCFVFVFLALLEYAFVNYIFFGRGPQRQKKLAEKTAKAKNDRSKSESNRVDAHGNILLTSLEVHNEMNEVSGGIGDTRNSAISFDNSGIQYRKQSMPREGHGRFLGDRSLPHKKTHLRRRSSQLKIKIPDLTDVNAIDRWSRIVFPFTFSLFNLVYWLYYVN
T1 sequence (P34903 whole entry): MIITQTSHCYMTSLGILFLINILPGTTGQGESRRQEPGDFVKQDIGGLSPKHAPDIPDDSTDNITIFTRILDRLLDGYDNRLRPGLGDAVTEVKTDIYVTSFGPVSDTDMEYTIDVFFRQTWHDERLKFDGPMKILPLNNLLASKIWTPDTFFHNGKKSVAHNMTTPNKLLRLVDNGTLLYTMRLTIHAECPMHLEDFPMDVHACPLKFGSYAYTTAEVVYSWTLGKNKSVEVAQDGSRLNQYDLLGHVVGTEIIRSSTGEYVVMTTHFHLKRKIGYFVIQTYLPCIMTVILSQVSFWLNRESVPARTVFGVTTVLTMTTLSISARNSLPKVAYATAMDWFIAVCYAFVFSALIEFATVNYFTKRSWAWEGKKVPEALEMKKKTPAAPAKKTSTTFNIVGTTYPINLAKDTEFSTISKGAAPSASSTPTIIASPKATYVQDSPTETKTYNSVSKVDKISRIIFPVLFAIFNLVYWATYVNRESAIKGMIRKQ
In words: Binding affinity towards human gamma-aminobutyric-acid A receptor alpha-3-beta-3-gamma-2 using [3H]Ro-151788 expressed in L(tk-) cells. It counts as cell-based.

Assay [3] concerns the target GABA-A receptor; alpha-3/beta-3/gamma-2 (Homo sapiens) (UniProt P18507+P28472+P34903). In words: Percent maximum change in electrophysiological response in Xenopus oocytes expressing alpha-3-beta-3-gamma-2 GABA-A receptor. It counts as functional, cell-based. As to conditions: Oocyte. An outline of the steps: (§1)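 Two-electrode voltage clamp on Xenopus oocytes injected with human GABA-A subunit cDNAs, 24-72 h expression, perfused with modified Barth's medium at pH 7.5, clamped between -40 and -70 mV. The GABA EC20 was titrated against a 3 mM GABA maximum. […] Result is % change of control current, mean ± SE of ≥4 oocytes.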

Assay [4] concerns the target T2, GABA-A receptor; alpha-5/beta-3/gamma-2 (Homo sapiens, UniProt P18507+P28472+P31644).
T2 sequence (P18507 whole entry): T1 sequence (P18507 whole entry)
T2 sequence (P28472 whole entry): T1 sequence (P28472 whole entry)
T2 sequence (P31644 whole entry): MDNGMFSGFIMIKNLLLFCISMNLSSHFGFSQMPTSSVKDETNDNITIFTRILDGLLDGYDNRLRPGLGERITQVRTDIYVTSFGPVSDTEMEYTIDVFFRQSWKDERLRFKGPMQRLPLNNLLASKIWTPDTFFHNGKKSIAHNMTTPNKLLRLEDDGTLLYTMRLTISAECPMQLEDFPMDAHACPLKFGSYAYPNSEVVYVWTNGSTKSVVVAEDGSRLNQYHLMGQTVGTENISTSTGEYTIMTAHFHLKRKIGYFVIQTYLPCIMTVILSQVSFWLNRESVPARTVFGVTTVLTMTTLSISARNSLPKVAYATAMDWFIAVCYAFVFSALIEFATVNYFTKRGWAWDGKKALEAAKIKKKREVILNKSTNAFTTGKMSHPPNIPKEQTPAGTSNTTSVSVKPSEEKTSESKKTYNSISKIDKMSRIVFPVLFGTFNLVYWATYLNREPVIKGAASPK
In words: Binding affinity towards human alpha-5-beta-3-gamma-2 GABA-A receptor using [3H]Ro-151788 expressed in L(tk-) cells. It counts as cell-based.

The target in assay [5] is GABA-A receptor; alpha-5/beta-3/gamma-2 (Homo sapiens) (UniProt P18507+P28472+P31644). In words: Percent change in electrophysiological response in Xenopus oocytes expressing Alpha-5-beta-3-gamma-2 GABA-A receptor. It is filed as functional, cell-based. The settings on record: Oocyte. An outline of the steps:
as §1

The target of assay [6] is T2, GABA-A receptor; alpha-5/beta-3/gamma-2. In words: Effective concentration against human Alpha-5-beta-3-gamma-2 GABA-A receptor was determined. It is filed as functional. In outline:
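Whole-cell patch clamp was run on Ltk- cells stably expressing human α5β3γ2s. Bath solution was NaCl/NaHCO3/glucose buffer, pH 7.2. Pipettes held 130 mM CsCl, 10 mM EGTA, 3 mM Mg-ATP, pH 7.3. Drug was applied by double-barreled pipette with an EC20 GABA concentration, and concentration–response data were fitted to a Hill equation for EC50. Values are mean ± SEM of at least five fitted curves, with at least five cells per point.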

In assay [7] the target is GABA-A receptor; alpha-2/beta-3/gamma-2 (Homo sapiens) (UniProt P18507+P28472+P47869). Description: Percent change in electrophysiological response in Xenopus oocytes expressing Alpha2-beta3-gamma2 GABA-A receptor. It is filed as functional, cell-based. As to conditions: Oocyte. An outline of the steps: as §1

The source made the active and inactive calls. The rule behind the calls is not given here.

Turning to `Cc1cc(-c2nnc3c4ccccc4c(OCc4ccccn4)nn23)no1`, the figures for the Ki in assay [1], in assay [2] and in assay [4] were 4410 nM, 1.4 nM and 0.8 nM, respectively. Further, in the assay with Rattus norvegicus, the outcome was Active. Moreover, the Efficacy in assay [3] was -17%; in assay [5], -46%; in assay [7], 15%. Moreover, in assay [6], the 50% effective concentration (EC50) came out at 2.5 nM.
